Screening data deposited in PubChem BioAssay by The Scripps Research Institute Molecular Screening Center.
ARFGAP1 inhibitor: inhibitors of rat ARFGAP1 GAP activity, primary screen, biochemical, fluorescence polarization, GDP tracer; inhibition, % at 16.5 µM; 0.26% of 360,000 active; AID 651572, 2012; Arfgap1-stimulated ARF1 GTP hydrolysis, GDP FP detection;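 active = inhibition above a per-plate limit, mean inhibition of low control wells plus 3 SD, cut at about 25% in these data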;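 also: 0% = DMSO wells with enzyme and 100% = wells lacking Arfgap1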
Target sequence (Q62848 1-136 limits assumed): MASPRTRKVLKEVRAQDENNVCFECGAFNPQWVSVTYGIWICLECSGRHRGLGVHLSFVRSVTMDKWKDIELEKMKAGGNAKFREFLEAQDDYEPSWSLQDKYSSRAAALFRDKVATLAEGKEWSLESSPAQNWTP
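Replicates: Single well per compound | Assay system: Truncated rat Arfgap1 GAP domain | Control set: No-Arfgap1 wells (100%) versus DMSO full-reaction wells (0%) | Times: Enzyme reaction 120 min at 25 °C after 20 min preincubation | Reagent: Human ARF1(Δ1-17)-GTP substrate | Measured by: Tracer-displacement fluorescence polarization with EDTA stop, 620/688 nm | Measure: Percent inhibition of Arfgap1-stimulated GTP hydrolysis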
ZTA counter: blocks Epstein-Barr virus ZTA, an EBNA-1 counter-screen. P03206. ZTA-DNA binding, fluorescence polarization. inhibition, % at 11 µM. 0.15% of 320,000 active; in the data active = inhibition above about 33%
Target sequence (P03206 whole entry, looked up): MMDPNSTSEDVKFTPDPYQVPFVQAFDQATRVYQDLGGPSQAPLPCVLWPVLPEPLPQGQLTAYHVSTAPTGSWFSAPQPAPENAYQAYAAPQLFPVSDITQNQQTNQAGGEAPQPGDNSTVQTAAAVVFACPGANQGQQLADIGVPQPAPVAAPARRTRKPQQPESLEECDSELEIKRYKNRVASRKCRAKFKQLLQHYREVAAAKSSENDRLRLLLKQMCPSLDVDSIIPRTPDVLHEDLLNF
EBNA-1 inh: EBNA-1 DNA-binding inhibitors, primary screen, biochemical, fluorescence polarization; inhibition, % at 14.8 µM; 0.34% of 300,000 active; AID 1950, 2009; in the data active = inhibition above about 28%
ASAP1 inh: inhibitors of human ASAP1 ArfGAP activity, primary screen, biochemical, fluorescence polarization; Arf-GAP with SH3 domain, ANK repeat and PH domain-containing protein 1 (Homo sapiens), …; ASAP1-stimulated ARF1 GTP hydrolysis, GDP FP detection; inhibition, % at 16.5 µM; 0.19% of 360,000 active; AID 624377, 2012; in the data active = inhibition above about 25%;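 also: 0% = vehicle with enzyme and substrate and 100% = no enzyme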
Zta DNA confirm: EBV Zta binding to ZRE DNA, inhibitors, confirmation, biochemical, fluorescence polarization, triplicate; shares compounds with ZTA counter; inhibition, % at 11.1 µM; 30% of 320 active; AID 2361, 2010;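 active = mean inhibition across triplicate runs above the hit threshold derived for the original primary screen, cut at about 33% in these data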;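 also: 0% = Zta with DMSO and 100% = wells lacking Zta protein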
EBNA1 counter: EBNA-1 DNA-binding inhibition, counter-screen for ZTA inhibitor project, biochemical, fluorescence polarization | shares compounds with ZTA counter | inhibition, % at 14.8 µM | 320 tested, under 10 active; call rule not given here
An asterisk follows results filed as active; . = not tested or not shown. Only some compounds are listed: those with a hit (about 0.75% of all), similar ones and a draw of the others.

SMILES | ARFGAP1 inhibitor | ZTA counter | EBNA-1 inh | ASAP1 inh | Zta DNA confirm | EBNA1 counter
CC(=O)Nc1c2c(nn1-c1ccc(C)cc1)CSC2 | 7 | 5 | 0 | 4 | . | .
O=C(Nc1ccc2c(c1)CCCN2C(=O)c1cccs1)c1c(F)cccc1Cl | 1 | 42* | -11 | 3 | 3 | -3
O=C1CC(=O)N(Cc2ccco2)C(=S)N1 | . | 55* | 6 | . | -3 | -6
CCOC1(OCC)N=C(N)C2(C#N)C(c3cccc(C)c3)C12C#N (configuration not stated) | 3 | 67* | 5 | 1 | -6 | -8
CN(C)c1ccc(C(=O)NCC2CCN(C(=O)C(=O)c3cccs3)CC2)cc1 | 1 | . | . | -3 | . | .
CCN(CC)c1ccc(/C=C/c2ccc3ccc(OC)cc3[n+]2CC)cc1 | 0 | 50* | 11 | 7 | 30 | -1
NC1=NC(=O)/C(=C/c2ccc(-c3ccc(S(N)(=O)=O)cc3)o2)S1 | 0 | 37* | 10 | 7 | 18 | 11
CCc1ccc(S(=O)(=O)/N=C2\C=C(Nc3ccc(C(=O)O)cc3)C(=O)c3ccccc32)cc1 | -9 | 53* | -4 | -1 | 52* | 2
C=CCN1C(=O)c2n[nH]c(C(C)C)c2C1c1ccccc1 (configuration not stated) | 3 | . | . | -7 | . | .
COc1ccc(Cn2c(SCc3cc(C)ccc3C)nc3cc(OC)c(OC)cc3c2=N)cc1 | -5 | 12 | -6 | 2 | . | .
c1ccc(-c2ccccc2C2Cc3nnccc3CN2)cc1 (configuration not stated) | -8 | . | . | 0 | . | .
O=C1/C(=C\c2c(NCCOCCO)nc3ccccn3c2=O)SC(=S)N1Cc1ccco1 | -2 | 42* | 2 | 2 | 24 | 7
COc1cc(C#Cc2c(-c3cncn3C)n(C)c3ccc(-c4ccc(OC)c(OC)c4)cc23)cc(OC)c1 | 8 | 38* | . | 5 | 36* | 7
CCN(CCO)c1ccc(NC(=S)Nc2cccc(S(=O)(=O)N(C)C)c2)cc1 | -19 | 41* | 23 | -2 | 9 | 3
O=C1CCCc2ccccc2N1Cc1ccc(Cl)cc1Cl | -8 | 0 | 1 | 5 | . | .
O=C(CSc1ncn(-c2ccccc2)n1)Nc1nc(-c2ccccc2)cs1 | 11 | 0 | 16 | 4 | . | .
Cc1ccc(S(=O)(=O)/N=C2\C=C(Nc3cccc(C(=O)O)c3)C(=O)c3ccccc32)cc1 | 1 | 33* | 2 | 10 | 36* | -14
CN(Cc1ccccc1)S(=O)(=O)c1ccc(Cl)c(C(=O)NCc2ccncc2)c1 | 5 | -7 | -1 | 3 | . | .
COc1cc2nc(N(CCCN(C)C)C(=O)c3ccc(S(=O)(=O)N4CCc5ccccc54)cc3)sc2cc1OC | 10 | 50* | 2 | 0 | 56* | 8
Cc1ccc(-c2cc(C(=O)NCCCN3CCOCC3)c3ccc(Cl)c(C)c3n2)cc1 | 5 | 34* | -6 | 11 | 1 | -4
Cc1cccc2c1NC(C)CC2C (configuration not stated) | 8 | 97* | 21 | 10 | 12 | -7
O=C(CCc1c[nH]c2ccccc12)Nc1ccc(Oc2cccnc2)cc1 | 0 | . | . | 15 | . | .
CSCCC(NC(=O)OCc1ccccc1)C(=O)NC(Cc1c[nH]c2ccccc12)C(=O)O (configuration not stated) | -9 | . | . | -8 | . | .
COc1ccc(Cn2c(SCc3ccc(C)cc3)nc3cc(OC)c(OC)cc3c2=N)cc1Cl | -7 | 35* | 9 | 19 | 12 | 23
COc1ccc(/C=C/C(=O)Nc2cc(C(F)(F)F)ccc2Cl)cc1OC | 3 | 1 | 0 | 10 | . | .
SMILES | ARFGAP1 inhibitor | ZTA counter | EBNA-1 inh | ASAP1 inh | Zta DNA confirm | EBNA1 counter
COC(=O)c1cc2c(c3c4cc(OC)ccc4n(S(=O)(=O)c4ccc(OC)cc4)c13)C(=O)N(Cc1ccc(N(C)C)cc1)C2 | 3 | . | . | 11 | . | .
O=C(Nc1cccc2ccccc12)NC1CCCCC1O (configuration not stated) | 1 | 58* | -2 | 16 | -5 | -6
Cn1nc(-c2ccccn2)nc2c(=O)n(C)c(=O)nc1-2 | -6 | 73* | 7 | -1 | 69* | -4
CC(=O)c1cccc(NC(=O)NNC(=O)c2ccc3ccccc3c2)c1 | -4 | 76* | 10 | 2 | -10 | -5
CC(C)[C@H](NC(=O)CC1CCCC1)C(=O)N1CCC[C@H]1C(=O)NCCc1ccccc1Cl | -3 | . | . | 4 | . | .
Cc1cc2c(nc1C)CCCN2S(=O)(=O)c1ccc(F)cc1 | 1 | . | . | 3 | . | .
CC(C(=O)O)N1C(=O)/C(=C/C=C/c2ccco2)SC1=S (configuration not stated) | -45 | 58* | 26 | -9 | 73* | 9
C=CCN(c1ccccc1OC)S(=O)(=O)c1cccc(C(=O)OCC(=O)c2c[nH]c3ccccc23)c1 | 8 | -1 | 8 | 2 | . | .
CC1CCN(C(=O)COC(=O)c2n[nH]c(=O)c3ccccc23)CC1 | 10 | 36* | . | 1 | -1 | -7
O=C(Nc1ccccc1N1CCCC1)c1cc(Cl)ccc1Cl | -2 | -2 | -9 | 6 | . | .
COC(=O)c1ccccc1S(=O)(=O)NC(=O)[C@H]1O[C@@H](n2ccc(=O)[nH]c2=O)[C@H](O)[C@@H]1O | -1 | . | . | 2 | . | .
O=C1CCCCC1(c1ccccc1)c1ccccc1 | -6 | . | . | -2 | . | .
CCOP(=O)(c1ccccc1)C(O)c1ccc([N+](=O)[O-])cc1 (configuration not stated) | 3 | 8 | 4 | -10 | . | .
CCC(Oc1ccccc1)C(=O)Nc1nc2ccccc2[nH]1 (configuration not stated) | -3 | 37* | -7 | 22 | 3 | -1
CC(=O)Nc1cccc(NC(=O)CSc2ccc(-c3ccccn3)nn2)c1 | -1 | 1 | -6 | 18 | . | .
Brc1ccc2nc(-c3ccc(CN4CCC(c5nc6ccccc6[nH]5)CC4)cc3)c(-c3ccccc3)nc2c1 | 9 | . | . | -4 | . | .
Cc1ccc(NCc2nnc(SCC(=O)Nc3cc(C)on3)n2C)cc1 | 7 | 2 | 4 | -5 | . | .
N#Cc1nc(/C=C/c2ccccc2)oc1NCCCN1CCOCC1 | 9 | 33* | 4 | -11 | 3 | 0
CCCCn1c(N)c(N(CCOC)C(=O)CCCc2nc3ccccc3c(=O)[nH]2)c(=O)[nH]c1=O | 5 | 136* | 2 | -2 | 3 | 1
Cc1ccc(S(=O)(=O)/N=C2/NC(=O)/C(=C/c3cc([N+](=O)[O-])ccc3O)S2)cc1 | -7 | 34* | -7 | -5 | 41* | -1
